Measurements: ChEMBL document CHEMBL1139252, “Inhibition of purple acid phosphatase with alpha-alkoxynaphthylmethylphosphonic acids” (Bioorg Med Chem Lett, 2009)

Experiments:
[1] = biological target: T1, Fe(3+)-Zn(2+) purple acid phosphatase (Phaseolus vulgaris, UniProt P80366); test: Inhibition of red kidney bean PAP at pH 6.2
T1 sequence (P80366 whole entry): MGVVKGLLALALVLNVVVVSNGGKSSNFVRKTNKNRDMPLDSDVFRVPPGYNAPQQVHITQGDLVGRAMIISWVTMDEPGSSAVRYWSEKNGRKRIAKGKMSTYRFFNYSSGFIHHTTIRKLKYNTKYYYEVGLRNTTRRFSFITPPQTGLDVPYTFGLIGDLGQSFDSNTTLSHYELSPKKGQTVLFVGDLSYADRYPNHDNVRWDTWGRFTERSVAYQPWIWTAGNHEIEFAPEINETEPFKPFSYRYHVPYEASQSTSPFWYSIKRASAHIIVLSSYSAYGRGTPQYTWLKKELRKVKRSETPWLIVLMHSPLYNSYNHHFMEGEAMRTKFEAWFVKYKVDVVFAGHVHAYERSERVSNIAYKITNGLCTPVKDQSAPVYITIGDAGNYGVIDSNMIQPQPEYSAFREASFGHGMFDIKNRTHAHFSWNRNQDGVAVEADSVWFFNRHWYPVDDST
Procedure, shortened: (§1)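 Each enzyme was run at its own pH optimum: red kidney bean PAP at pH 6.2 and pig PAP at pH 4.9. IC50 values were determined experimentally. Separate inhibition constants were derived for binding to the free enzyme and to the enzyme–substrate complex.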

[2] = Inhibition of human PAP
[3] = Inhibition of pig PAP at pH 4.9; set-up: species or system Sus scrofa; procedure, shortened: as §1

Structure (SMILES) | IC50 [1] | IC50 [3] | IC50 [2]
O=P(O)(O)C(O)c1cccc2ccccc12 (stereo not given) | 5000 µM |  | 
O=C(c1ccccc1)C(C(=O)c1ccccc1)(c1cccc2ccccc12)P(=O)(O)O |  |  | 1.4 µM
O=P(O)(O)Cc1cccc2ccccc12 | > 7000 µM |  | 30 µM

Continued, in another order:

IC50 [1] | IC50 [3] | Structure (SMILES) | IC50 [2]
100 µM | 30 µM | CCCCCCCCOC(c1cccc2ccccc12)P(=O)(O)O (racemic) | 
8 µM | 20 µM | CCCCCCCCCCOC(c1cccc2ccccc12)P(=O)(O)O (racemic) | 
1000 µM | 430 µM | CCCCCCOC(c1cccc2ccccc12)P(=O)(O)O (racemic) | 
